# Test results as given in ChEMBL document CHEMBL2202972, “Synthesis and biological evaluation of 2-substituted-4-(3',4',5'-trimethoxyphenyl)-5-aryl thiazoles as anticancer agents” (Bioorg Med Chem, 2012).
# pIC50: −log10 of the molar value. Active and inactive are the calls of the source. The calls are words filed in the database; no cut-off is given here.
# Tests used:
# [1] = test system: CCRF-CEM; test: Resistance ratio of IC50 for human vinblastine-resistant CEM/VBL100 cells overexpressing P-glycoprotein to IC50 for human CEM cells; assay type: functional
# [2] = test system: HeLa; test: Downregulation of Xiap expression in human HeLa cells at 250 to 500 nM after 24 hrs by Western blot analysis; assay type: functional, cell-based
# In short: (§1)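 HeLa cells treated for 24 or 48 h, washed twice with ice-cold PBS and lysed on ice 30 min; lysates spun at 15000 ×g, 4 °C. Protein (20 μg) resolved by SDS–PAGE on 7.5–15% gels and blotted to PVDF. Specific primary antibodies for 2 h at room temperature, then peroxidase secondary for 60 min, ECL detection. Membranes stripped and reprobed for β-actin as loading control.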
# [3] = test system: HeLa; test: Downregulation of Mcl-1 expression in human HeLa cells at 250 to 500 nM after 24 hrs by Western blot analysis; assay type: functional, cell-based; in short: as §1
# [4] = test system: HeLa; test: Effect on Bax expression in human HeLa cells at 250 to 500 nM after 24 to 48 hrs by Western blot analysis; assay type: functional, cell-based; in short: as §1
# [5] = test system: HeLa; test: Induction of apoptosis in human HeLa cells assessed as appearance of cleaved caspase-8 protein at 250 to 500 nM after 24 to 48 hrs by Western blot analysis; assay type: functional, cell-based; in short: as §1
# [6] = test system: HeLa; test: Induction of apoptosis in human HeLa cells assessed as disappearance of uncleaved caspase-2 protein at 250 to 500 nM after 24 to 48 hrs by Western blot analysis; assay type: functional, cell-based; in short: as §1
# [7] = test system: HeLa; test: Induction of apoptosis in human HeLa cells assessed as mitochondrial polarization; assay type: functional, cell-based
# [8] = test system: HeLa; test: Induction of apoptosis in human HeLa cells assessed as increase in caspase-3-mediated PARP cleavage at 250 to 500 nM after 24 to 48 hrs by Western blot analysis; assay type: functional, cell-based; in short: as §1
# [9] = test system: HeLa; test: Induction of apoptosis in human HeLa cells assessed as caspase-3 activation at 250 to 500 nM after 24 to 48 hrs by Western blot analysis; assay type: functional, cell-based; in short: as §1
# [10] = test system: HeLa; test: Induction of apoptosis in human HeLa cells at 500 nM after 24 to 48 hrs by Annexin V-FITC/propidium iodide staining based biparametric cytofluorimetric analysis; assay type: functional, cell-based
# In short: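 HeLa cells treated at 250 or 500 nM for 24 or 48 h, then labelled with annexin-V-FITC (phosphatidylserine) plus propidium iodide. Red and green fluorescence measured by biparametric flow cytometry. Mean ± SEM of three independent experiments.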
# [11] = test system: HeLa; test: Downregulation of cyclin B expression in human HeLa cells at 250 to 500 nM after 48 hrs by Western blot analysis; assay type: functional, cell-based; in short: as §1
# [12] = test system: HeLa; test: Effect on cyclin B expression in human HeLa cells at 250 to 500 nM after 24 hrs by Western blot analysis; assay type: functional, cell-based; in short: as §1
# [13] = molecular target: T1, M-phase inducer phosphatase 3 (Homo sapiens) (UniProt P30307); test: Induction of cdc25C phosphorylation in human HeLa cells assessed as cdc2 kinase dephosphorylation at Tyr15 in human HeLa cells at 250 to 500 nM after 24 to 48 hrs by Western blot analysis; assay type: cell-based; in short: as §1
# T1 sequence (whole entry): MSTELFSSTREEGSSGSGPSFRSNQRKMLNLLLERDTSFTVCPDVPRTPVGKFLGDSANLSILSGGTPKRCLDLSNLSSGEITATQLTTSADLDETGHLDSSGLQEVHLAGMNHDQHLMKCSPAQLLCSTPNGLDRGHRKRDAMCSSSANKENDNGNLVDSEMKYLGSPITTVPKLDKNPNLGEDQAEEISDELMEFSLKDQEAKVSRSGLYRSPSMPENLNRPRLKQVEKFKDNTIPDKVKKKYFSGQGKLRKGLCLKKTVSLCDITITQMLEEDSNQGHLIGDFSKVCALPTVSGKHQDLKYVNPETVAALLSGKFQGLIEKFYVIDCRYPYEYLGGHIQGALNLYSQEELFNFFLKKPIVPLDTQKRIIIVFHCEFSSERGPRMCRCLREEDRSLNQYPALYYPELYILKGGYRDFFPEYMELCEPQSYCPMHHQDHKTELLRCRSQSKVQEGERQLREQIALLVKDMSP
# [14] = test system: Jurkat; test: Cell cycle arrest in human Jurkat cells assessed as accumulation of cells at G2/M phase after 24 hrs by propidium iodide staining based flow cytometric analysis; assay type: functional
# In short: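 HeLa or Jurkat cells (5 × 10⁵, exponential growth) treated 24 h with 31–500 nM compound. Cells fixed in ice-cold 70% ethanol, treated with lysis buffer containing RNase A and 0.1% Triton X-100, then stained with propidium iodide. DNA content measured by flow cytometry to give phase distribution. Mean ± SEM of three independent experiments.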
# [15] = species on record: Bos taurus; test: Displacement of [3H]colchicine from tubulin in bovine brain at 5 uM DEAE-cellulose filter method
# [16] = Inhibition of bovine brain tubulin polymerization preincubated for 15 mins by turbidimetric analysis; parameters: species or system Bos taurus
# In short: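 Bovine brain tubulin (10 μM) in glutamate buffer preincubated with varying compound concentrations for 15 min at 30 °C, then chilled to 0 °C. GTP 0.4 mM added and mixtures warmed to 30 °C in a spectrophotometer; assembly followed by turbidity at 350 nm.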
# [17] = Antiproliferative activity against human taxol-resistant A549-T12 cells expressing tubulin mutant gene after 72 hrs by MTT assay; assay type: functional, cell-based; conditions: A549, 72 h
# In short: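 Resistant sublines cultured under selection: LoVo^Doxo (doxorubicin-resistant LoVo subclone) in complete Ham's F12 with doxorubicin 0.1 μg/mL; A549-T12 in complete DMEM with taxol 12 nM. Seeded at 8 × 10³ per well, 18 h preincubation, then 72 h compound exposure at 37 °C. MTT read-out.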
# [18] = test system: CCRF-CEM; test: Antiproliferative activity against human CEM cells after 72 hrs by MTT assay; assay type: functional, cell-based
# [19] = test system: LoVo; test: Antiproliferative activity against human LoVo cells after 72 hrs by MTT assay; assay type: functional, cell-based
# In short: (§2)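 Cells seeded at 8 × 10³ per well and incubated 18 h at 37 °C, 5% CO₂, then exposed to a range of compound concentrations for 72 h at 37 °C. Jurkat and HL-60 were grown in RPMI-1640, the others in DMEM, with penicillin, streptomycin and 10% FBS. DMSO stocks (10 mM); DMSO ≤0.25% final. Viability by MTT. […] Mean ± SE of ≥3 independent experiments.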
# [20] = test system: PBL; test: Growth inhibition of PHA-stimulated human PBL after 72 hrs by MTT assay; assay type: functional
# [21] = test system: Jurkat; test: Ratio of compound IC50 to CA-4 IC50 for human Jurkat cells after 72 hrs by MTT assay; assay type: functional
# [22] = test system: HeLa; test: Ratio of compound IC50 to CA-4 IC50 for human HeLa cells after 72 hrs by MTT assay; assay type: functional
# [23] = test system: HT-29; test: Ratio of CA-4 IC50 to compound IC50 for human HT-29 cells after 72 hrs by MTT assay; assay type: functional
# [24] = test system: Jurkat; test: Antiproliferative activity against human Jurkat cells after 72 hrs by MTT assay; assay type: functional, cell-based; in short: as §2
# [25] = test system: HL-60; test: Antiproliferative activity against human HL60 cells after 72 hrs by MTT assay; assay type: functional, cell-based; conditions: HL-60, 72 h
# [26] = test system: A549; test: Antiproliferative activity against human A549 cells after 72 hrs by MTT assay; assay type: functional, cell-based; conditions: A549, 72 h
# [27] = test system: HeLa; test: Induction of survivin phosphorylation at Thr34 in human HeLa cells at 250 to 500 nM after 24 to 48 hrs by Western blot analysis
smiles,measurement,setting,value
CCOc1ccc(-c2sc(NC)nc2-c2cc(OC)c(OC)c(OC)c2)cc1,Ratio IC50,[1],2.9
same,Activity,[2],Active
same,Activity,[3],Active
same,Activity,[4],inactive
same,Activity,[5],Active
same,Activity,[6],Active
same,Activity,[7],Active
same,Activity,[8],Active
same,Activity,[9],Active
same,Activity,[10],Active
same,Activity,[11],Active
same,Activity,[12],inactive
same,Activity,[13],Active
same,Activity,[14],Dose-dependent effect
same,inhibition,[15],83%
same,pIC50,[16],6.05
same,pIC50,[17],7.67
same,pIC50,[18],9.10
same,pIC50,[19],7.51
same,GI50,[20],120 nM
same,Ratio IC50,[21],0.34
same,Ratio IC50,[22],2
same,Ratio IC50,[23],1000
same,pIC50,[24],8.77
same,pIC50,[25],8.74
same,pIC50,[26],7.41
same,Activity,[27],Active
